# From PubChem BioAssay AID504775 (Broad Institute, 2011)
# The campaign covered roughly 320,000 compounds. About 310 (0.097%) were called active. This excerpt belongs to a sample that is enriched for actives. A number with no mark means an inactive call.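 Rule for the calls: active = mean replicate activation of at least 60% and every replicate at or above 60%; inconclusive = mean or all-replicate condition met, but not both; inactive = mean below 60% and not all replicates reaching 60%.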
# Assay: enhancers of HDL lipid transfer via mSR-BI – ldlA[mSR-BI] CHO cells, DiI fluorescence, primary screen (AID 504775);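 note: 0% = median plate neutral-control signal and 100% = twice that signal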
# Conditions: DiI-HDL uptake fluorescence, 3 h, at 12.5 µM, stronger effect = higher value, 100 = double the neutral-control signal
# Method in brief: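 Material: SR-BI-overexpressing, LDLR-lacking CHO cells | Dosing: Single compound concentration, delivered by pin transfer | Probe or stimulus: Labelled HDL, 10 µg/mL | Signal: Bottom-read cell fluorescence after medium removal, ex 550/em 595 nm | Schedule: 3 h, 37 °C | Evaluation: HDL uptake via cellular fluorescence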
row,Compound,activation
1,C1=C(N2CCOCC2)/C(=C/c2nc3ccccc3[nH]2)CC1,6.52%
2,CC(C)[C@@H](C(=O)OCC(=O)c1ccc2c(c1)NC(=O)CO2)N1C(=O)c2ccccc2C1=O,1.12%
3,COc1cc(C(=O)CCc2ccc3c(c2)OCO3)cc(OC)c1OC,-43.2%
4,COc1cccc(/C=N/Nc2ccc(S(=O)(=O)Nc3ccccc3C(=O)O)cc2[N+](=O)[O-])c1O,4.5%
5,CN(C)C(=O)CCc1ccc2c3c([nH]c2c1)[C@]1(CCC2CCCC2)[C@@H](C(=O)N2CCOCC2)C[C@H](CC(=O)NCc2ccco2)C(=O)N1CC3,14.3%
6,Nc1cc(=O)n(Cc2ccccc2)c(=O)n1Cc1ccccc1,-0.22%
7,COc1ccc(C2NCCCC2c2ccccc2)cc1 (stereo unspecified),-26.9%
8,CCN(CC)S(=O)(=O)c1cccc(NC(=O)c2ccc(S(=O)(=O)N3CCCC3)cc2)c1,-41.2%
9,Nc1ccc2c(c1)C(O)c1ccc(Cl)cc1-2 (stereo unspecified),14.5%
10,CCCN(CC(=O)Nc1ccc(C(N)=O)cc1)CC(=O)Nc1ccccc1C,13.5%
11,Cc1nc(N)sc1-c1ccccc1,-11.1%
12,O=C(CC(=O)c1cccnc1)c1ccccc1,-1.21%
13,c1ccc2[nH]c(NCCN3CCOCC3)nc2c1,62.8% (active)
14,Cc1nc2ccc(N)nc2nc1C,-22.1%
15,CCCCN1CC(COc2ccccc2)Oc2cccc(F)c2S1(=O)=O (stereo unspecified),-3.91%
16,NNc1cccc(C=Cc2ccccc2)cc1=O,-16.6%
17,CC1=CC(C)(C)Nc2ccc(OC(=O)CN3C(=O)C4CCCCC4C3=O)cc21 (stereo unspecified),9.46%
18,O=C1C2C3C=CC(C3)C2C(=O)N1c1ncc([N+](=O)[O-])s1 (stereo unspecified),8.82%
19,CCCCOC(=O)c1[nH]c(C)c(C(=O)OC)c1C,176% (active)
20,O=S(=O)(O)c1cc2onnc2c2ccccc12,15.5%
21,O=C1CC(c2ccccc2)C(=O)N2C(=O)CC(c3ccccc3)C(=O)N12 (stereo unspecified),16.5%
22,COC(=O)CC(CC(=O)OC)n1cccc1,7.62%
23,O=C(NCCc1ccccc1)c1ccc(NC2=NC3CS(=O)(=O)CC3S2)cc1 (stereo unspecified),85.7% (active)

row,Compound,activation
1,CCOC(=O)c1c(C)[nH]c(C(=O)OCC(=O)c2ccc(OC)cc2OC)c1C,-45.7%
2,COc1ccc(S(=O)(=O)N2C[C@H]3CON(C)[C@H]3C[C@H]2c2cccc(Br)c2)cc1,7.88%
3,O=C1C(=O)N(c2ccccc2)C(c2ccccc2)C1c1ccccc1 (stereo unspecified),-3.47%
4,CC(C)c1ccc(C=NNc2ccc([N+](=O)[O-])cn2)cc1,2.92%
5,COc1cc2c(cc1OC)C1C(=O)c3cc(OS(C)(=O)=O)c(OC)cc3C1N(C)C2=O (stereo unspecified),1.01%
6,COc1ccc(S(=O)(=O)N2CCC(C(=O)N3CCc4ccccc4C3)CC2)cc1OC,4.32%
7,O=[N+]([O-])c1ccc(NS(=O)(=O)c2ccccc2)c(Cl)c1,84.4% (active)
8,COc1ccc(S(=O)(=O)N2CCc3ccccc32)cc1C(=O)Nc1cc(S(C)(=O)=O)ccc1Cl,-27.5%
9,COc1ccc(CNC(=O)CN2C(=O)c3ccccc3S2(=O)=O)cc1,16.4%
10,Cc1ccc(NC(=O)C(C)OC(=O)C2CC3CCCC(C2)C3=O)cc1S(=O)(=O)N1CCOCC1 (stereo unspecified),-2.41%
11,COc1cc(S(=O)(=O)N2CCN(C(=O)C3CC3)CC2)ccc1NC(C)=O,60.7% (active)
12,COc1ccc2c(c1)[C@H]1[C@H](CO2)[C@H](c2ccccc2)[C@]2(C)C(=O)Nc3cc(F)c(F)cc3C(=O)N12,-10.6%
13,CCCCC(=O)NC(c1ccc(OC)c(OC)c1)c1ccc2cccnc2c1O (stereo unspecified),-3.38%
14,COc1cc(C(=O)N2CCN(S(=O)(=O)c3ccc(C(C)C)cc3)CC2)ccc1OCC(=O)N1CCOCC1,10.9%
15,COC1=CC(=O)OC(C)(c2ccccc2)C1 (stereo unspecified),-8.07%
16,NC(=NC(=O)c1ccccc1)N1CCOCC1,1.4%
17,CC(C)(C)C(=O)Nc1cccc(-c2ccc[nH]2)n1,5.41%
18,Cc1nc(N)nc(Cl)c1CCC1OCCO1,19.5%
19,CC(NC(=O)c1ccccc1)C(=O)Nc1ccccc1 (stereo unspecified),-16.6%
20,CC1=CC(=NNS(=O)(=O)c2ccc([N+](=O)[O-])cc2)CC(C)(C)C1,27.7%
21,CC(C)CN1CC(C)C(=O)N(c2ccccc2)C1=S (stereo unspecified),3.77%
22,CN(C(=O)c1ccc(NC(=O)Cc2cccc(NC(=O)C3CCN(C(=O)c4ccccc4)CC3)c2)cc1)C1CC1,-15%
23,Cc1sc(NC(=O)C2=COCCO2)c(C#N)c1C,172% (active)

row,Compound,activation
1,CCc1ccccc1NC(=O)CN(C)S(=O)(=O)c1ccc2c(c1)c(=O)n(C)c(=O)n2C,-3.85%
2,COC(=O)c1ccc(CNC(=O)Cn2cc(C)c(=O)[nH]c2=O)cc1,-1.85%
3,NS(=O)(=O)c1ccc(NC(=O)COC(=O)c2ccco2)cc1,-5.86%
4,O=c1[nH]c(=S)[nH]c(O)c1/C=C1\C=Nc2ccccc21,12.1%
5,CC(C)Cc1nnc(N)s1,10.1%
6,CN(CCc1ccccc1)C(=O)c1cccc(NC(=O)Cc2cccc(NC(=O)C3CCCN(C(=O)C4CCC4)C3)c2)c1 (stereo unspecified),-26.9%
7,COC[C@@H]1NS(=O)(=O)c2ccc(Br)cc2O[C@H]1c1ccccc1,-5.43%
8,COc1ccc(C(CNC(=O)c2cccc(S(=O)(=O)Nc3ccc(Br)cc3)c2)N(C)C)cc1 (stereo unspecified),24.3%
9,COc1cc(O)c2c(=O)c3c(O)c(O)ccc3oc2c1OC,-10.1%
10,O=c1oc2ccccc2c(=O)c2ccccc12,23.4%
11,CCN(CC)CCCC(C)n1c2nc(=O)[nH]c(=O)c-2nc2cc(Cl)ccc21 (stereo unspecified),-9.91%
12,C=CC(=O)Nc1ccc(Nc2ccnc(Nc3ccc(N4CCN(C)CC4)cc3)n2)cc1,-5.16%
13,CCOc1cc(C2C(C(=O)c3ccco3)=C(O)C(=O)N2Cc2ccccc2)ccc1O (stereo unspecified),21.9%
14,COc1ccccc1N1CCN(C(=O)c2ccc(NC3=NC4CS(=O)(=O)CC4S3)cc2)CC1 (stereo unspecified),14.4%
15,O=C(Cc1ccccc1)NNS(=O)(=O)c1ccc([N+](=O)[O-])cc1,-11.7%
16,Cc1nn(-c2ncccn2)c2c1C(=O)CC(C)(C)C2Br (stereo unspecified),-6.98%
17,Cc1cc([N+](=O)[O-])ccc1NS(=O)(=O)c1ccccc1,11.2%
18,c1ccc2cc3c(NCCN4CCOCC4)ccnc3cc2c1,30.5%
19,NC(=S)NN=C1CCCC(C(F)(F)F)C1 (stereo unspecified),-74%
20,O=C(CC1Sc2ccccc2NC1=O)NNc1ccc(Cl)c(Cl)c1 (stereo unspecified),-45.6%
21,COc1ccc(NS(=O)(=O)c2ccc(N3CCOCC3)c(NC(=O)/C=C/C(=O)O)c2)cc1,22.2%
22,CCc1c(Nc2ccccc2Cl)nc(N)[nH]c1=O,15.3%
23,CC1CCC(NC(=O)CN(C)S(=O)(=O)c2ccc3c(c2)c(=O)n(C)c(=O)n3C)CC1 (stereo unspecified),246% (active)

row,Compound,activation
1,COc1ccc(CNCCCNCc2ccc(OC)c(OC)c2)cc1OC,4.58%
2,NC(=O)c1ncn([C@@H]2O[C@H](CN=C3NS(=O)(=O)c4ccccc43)[C@@H](O)[C@H]2O)n1,74.1% (active)
3,O=C(NN=CC=Cc1ccccc1)C(O)C(O)C(=O)NN=CC=Cc1ccccc1 (stereo unspecified),-3.92%
4,C/C(=N\Nc1ccccc1)c1cccs1,13.7%
5,COC1=CC(=O)OC(c2ccc(OC)cc2)C1 (stereo unspecified),14.1%
6,C/C(=N\Nc1ccc(Cl)nn1)c1ccccc1O,7.73%
7,c1ccc(C(=NNc2nc3ccccc3s2)c2ccccn2)cc1,-40.5%
8,O=C(NC(=O)N1CCOCC1)c1ccccc1,67.4% (active)
9,Cc1ccc(Cn2c(C)c3cnn(CC(=O)NCCN4CCOCC4)c(=O)c3c2C)cc1,-22.1%
10,CC(=O)OCC(=O)C1(O)CCC2C3CC(C)C4=CC(=O)CCC4(C)C3C(O)CC21C (stereo unspecified),-0.166%
11,COc1ccc(C(CNC(=O)c2cc(S(=O)(=O)Nc3cccc(C)c3)ccc2C)N2CCCC2)cc1 (stereo unspecified),21%
12,Oc1[nH]c2ccccc2c1N=Nc1c(F)c(F)c(F)c(F)c1F,-15.7%
13,CC(=O)OC1CCC2(C)C(=CCC3C4CC(=O)N(O)C(=O)C4(C)CCC32)C1 (stereo unspecified),19%
14,CC(C)(C)OC(=O)N(Cc1ccccc1)Cc1ccc(OCc2cccc(NC(=O)c3ccccc3)c2)cc1,-30.4%
15,Cc1ccc(S(=O)(=O)CCC(=O)OCC(=O)N(C)Cc2ccccc2)cc1,31.8%
16,COC1C(CO)OC(n2cnc3c(=S)nc(N)[nH]c32)C1O (stereo unspecified),8.65%
17,COc1cc(/C=C/c2ccc(/C=C/c3cc(OC)c(OC)c(OC)c3)cc2)cc(OC)c1OC,-51.2%
18,COc1ccc(NC(=O)/C(N=Nc2cccc(S(=O)(=O)Nc3ccc(SC(F)F)cc3)c2)=C(\C)O)cc1,19.4%
19,COc1cccc2oc(CCc3ccccc3)cc(=O)c12,4.54%
20,COc1cc2c(cc1CNC[C@H]1O[C@@H](n3cnc(C(N)=O)n3)[C@H](O)[C@@H]1O)OCO2,13.6%
21,CCOc1cc(C(=O)N(Cc2ccccc2)c2ccc(C)cc2)ccc1OCC(=O)N1CCOCC1,-5.71%
22,CSCCC(NC(=O)COc1ccccc1)C(=O)N1CCN(c2cccc(C(F)(F)F)c2)CC1 (stereo unspecified),-13.3%
